Assay results as given in ChEMBL document CHEMBL2176990, “Synthesis and biological evaluation of 5-benzylidenepyrimidine-2,4,6(1H,3H,5H)-trione derivatives for the treatment of obesity-related nonalcoholic fatty liver disease” (J Med Chem, 2012).
Activity calls are given as the source filed them. The calls are words filed in the database; no cut-off is given here.

What was measured:
[1] = tested on: HepG2; experiment: Reduction of glucose consumption in insulin-resistant human HepG2 cells at 10 uM after 24 hrs by glucose oxidase method; assay type: functional, cell-based
Outline: (§1)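 HepG2 cells in DMEM (22.2 mM glucose) with 10% FBS, exposed to 0.1 μM insulin from plating for 2 days. At confluence, given fresh 22.2 mM glucose DMEM with test agents for 24 h. Medium glucose measured by glucose oxidase. Consumption = blank minus remaining glucose, normalized to MTT. Three independent experiments.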

[2] = tested on: HepG2; experiment: Reduction of glucose consumption in insulin-resistant human HepG2 cells at 10 uM after 24 hrs by glucose oxidase method in presence of 0.1 uM of insulin; assay type: functional, cell-based; outline: as §1
[3] = tested on: Rattus norvegicus; experiment: Antiobesity activity in Wistar rat high fat diet-induced NAFLD model assessed as reduction of serum HDL-cholesterol level at 150 mg/kg, po qd for 4 weeks; assay type: functional
Outline: (§2)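 Male Wistar rats (160−180 g) fed high-fat diet (50.55% calories from fat), n = 10 per group. Dosed orally at 150 mg/kg/day for 4 weeks. Body, liver and fat weights and food intake recorded. Serum lipids, AST, ALT and glucose measured on a biochemistry analyzer. Fasting insulin measured by kit; adiponectin and leptin by ELISA. Mean ± SD; percent change vs HFD group.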

[4] = tested on: Rattus norvegicus; experiment: Antiobesity activity in Wistar rat high fat diet-induced NAFLD model assessed as reduction of serum LDL-cholesterol level at 150 mg/kg, po qd for 4 weeks; assay type: functional; outline: as §2
[5] = tested on: Rattus norvegicus; experiment: Antiobesity activity in Wistar rat high fat diet-induced NAFLD model assessed as reduction of serum total cholesterol level at 150 mg/kg, po qd for 4 weeks; assay type: functional; outline: as §2
[6] = tested on: Rattus norvegicus; experiment: Antiobesity activity in Wistar rat high fat diet-induced NAFLD model assessed as reduction of serum AST level at 150 mg/kg, po qd for 4 weeks; assay type: functional; outline: as §2
[7] = tested on: Rattus norvegicus; experiment: Antiobesity activity in Wistar rat high fat diet-induced NAFLD model assessed as reduction of serum ALT level at 150 mg/kg, po qd for 4 weeks; assay type: functional; outline: as §2
[8] = tested on: Rattus norvegicus; experiment: Antiobesity activity in Wistar rat high fat diet-induced NAFLD model assessed as reduction of serum triglycerides level at 150 mg/kg, po qd for 4 weeks; assay type: functional; outline: as §2
[9] = tested on: Rattus norvegicus; experiment: Antiobesity activity in Wistar rat high fat diet-induced NAFLD model assessed as reduction of serum insulin level at 150 mg/kg, po qd for 4 weeks; assay type: functional; parameters: scale not given: the % may be the effect or the level left; outline: as §2
[10] = tested on: Rattus norvegicus; experiment: Antiobesity activity in Wistar rat high fat diet-induced NAFLD model assessed as reduction of fasting blood glucose level at 150 mg/kg, po qd for 4 weeks; assay type: functional; parameters: scale not given: the % may be the effect or the level left; outline: as §2
[11] = tested on: Rattus norvegicus; experiment: Antiobesity activity in Wistar rat high fat diet-induced NAFLD model assessed as reduction of fat mass at 150 mg/kg, po qd for 4 weeks; assay type: functional; parameters: scale not given: the % may be the effect or the level left; outline: as §2
[12] = tested on: Rattus norvegicus; experiment: Antiobesity activity in Wistar rat high fat diet-induced NAFLD model assessed as reduction of liver weight at 150 mg/kg, po qd for 4 weeks; assay type: functional; parameters: scale not given: the % may be the effect or the level left; outline: as §2
[13] = tested on: Rattus norvegicus; experiment: Antiobesity activity in Wistar rat high fat diet-induced NAFLD model assessed as reduction of body weight at 150 mg/kg, po qd for 4 weeks; assay type: functional; parameters: scale not given: the % may be the effect or the level left; outline: as §2
[14] = tested on: 3T3-L1; experiment: Down-regulation of […] expression in mouse 3T3L1 cells at 1 mM after 24 hrs by ELISA; assay type: functional
Outline: (§3)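 3T3-L1 preadipocytes grown to 2 days post-confluence. Differentiated with 0.5 mM IBMX, 0.25 μM dexamethasone and 1 μg/mL insulin for 2 days, then insulin alone for 2 days, then 10% FBS DMEM. On day 12, treated 24 h; secreted adiponectin and leptin measured by ELISA. Three independent experiments.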

[15] = tested on: 3T3-L1; experiment: Up-regulation of adiponectin expression in mouse 3T3L1 cells at 1 mM after 24 hrs by ELISA; assay type: functional; outline: as §3
[16] = tested on: HepG2; experiment: Reduction of glucose consumption in insulin-resistant human HepG2 cells at 1 mM after 24 hrs by glucose oxidase method in presence of 0.1 uM of insulin; assay type: functional, cell-based; outline: as §1
[17] = tested on: HepG2; experiment: Reduction of glucose consumption in insulin-resistant human HepG2 cells at 1 mM after 24 hrs by glucose oxidase method in presence of 22.2 mM of glucose; assay type: functional, cell-based; outline: as §1
[18] = tested on: Mus musculus; experiment: Antiobesity activity in C57BL/6J mouse high fat diet-induced NAFLD model assessed as reduction of postprandial glucose level at 150 mg/kg, po qd for 6 weeks by intravenous glucose tolerance test; assay type: functional, organism-based; parameters: dose 150 mg/kg
Outline: (§4)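 DIO C57BL/6J mice (HFD 60.0% fat) dosed orally for 6 weeks, n = 5, fasted overnight. Glucose load given either orally at 3.0 g/kg (OGTT) or intravenously at 0.5 g/kg (IGTT). Tail-vein blood sampled at 0, 15, 30, 60, 90, 120 and 180 min.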

[19] = tested on: Mus musculus; experiment: Antiobesity activity in C57BL/6J mouse high fat diet-induced NAFLD model assessed as reduction of postprandial glucose level at 150 mg/kg, po qd for 6 weeks by oral glucose tolerance test; assay type: functional, organism-based; parameters: dose 150 mg/kg; outline: as §4
[20] = tested on: Mus musculus; experiment: Antiobesity activity in C57BL/6J mouse high fat diet-induced NAFLD model assessed as reduction of serum free fatty acid level at 150 mg/kg, po qd for 7 weeks; assay type: functional; parameters: scale not given: the % may be the effect or the level left
Outline: (§5)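 Male C57BL/6J mice, 3 weeks old, fed high-fat diet (60.0% calories from fat) ad libitum for 8 weeks, then randomized into groups of 10. Body weight and food intake recorded daily. Serum markers measured after sacrifice; fasting glucose included. Percent change = (V_HFD − V_treatment)/V_HFD × 100.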

[21] = tested on: Mus musculus; experiment: Antiobesity activity in C57BL/6J mouse high fat diet-induced NAFLD model assessed as reduction of serum HDL-cholesterol level at 150 mg/kg, po qd for 7 weeks; assay type: functional; parameters: scale not given: the % may be the effect or the level left; outline: as §5
[22] = tested on: Mus musculus; experiment: Antiobesity activity in C57BL/6J mouse high fat diet-induced NAFLD model assessed as reduction of serum LDL-cholesterol level at 150 mg/kg, po qd for 7 weeks; assay type: functional; parameters: scale not given: the % may be the effect or the level left; outline: as §5
[23] = tested on: Mus musculus; experiment: Antiobesity activity in C57BL/6J mouse high fat diet-induced NAFLD model assessed as reduction of serum triglycerides level at 150 mg/kg, po qd for 7 weeks; assay type: functional; parameters: scale not given: the % may be the effect or the level left; outline: as §5
[24] = tested on: Mus musculus; experiment: Antiobesity activity in C57BL/6J mouse high fat diet-induced NAFLD model assessed as reduction of serum ALT level at 150 mg/kg, po qd for 7 weeks; assay type: functional; parameters: scale not given: the % may be the effect or the level left; outline: as §5
[25] = tested on: Mus musculus; experiment: Antiobesity activity in C57BL/6J mouse high fat diet-induced NAFLD model assessed as reduction of fasting blood glucose level at 150 mg/kg, po qd for 7 weeks; assay type: functional; parameters: scale not given: the % may be the effect or the level left; outline: as §5
[26] = tested on: Mus musculus; experiment: Antiobesity activity in C57BL/6J mouse high fat diet-induced NAFLD model assessed as reduction of fat mass in epididymal and abdominal at 150 mg/kg, po qd for 7 weeks; assay type: functional, organism-based; parameters: dose 150 mg/kg; outline: as §5
[27] = tested on: Mus musculus; experiment: Antiobesity activity in C57BL/6J mouse high fat diet-induced NAFLD model assessed as reduction of body weight at 150 mg/kg, po qd for 7 weeks; assay type: functional; parameters: scale not given: the % may be the effect or the level left; outline: as §5
[28] = tested on: Rattus norvegicus; experiment: Antiobesity activity in Wistar rat high fat diet-induced NAFLD model assessed as reduction of liver total cholesterol level at 150 mg/kg, po qd for 4 weeks; assay type: functional; parameters: scale not given: the % may be the effect or the level left
Outline: (§6)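 Male Wistar rats on high-fat diet (50.55% fat), dosed orally at 150 mg/kg/day for 4 weeks, n = 10. Liver homogenized in 50 mM Tris-HCl pH 7.4 with 150 mM NaCl, 1 mM PMSF and 1 mM EDTA, then triglycerides and total cholesterol assayed. Liver sections stained with H&E to assess lipid droplets.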

[29] = tested on: Rattus norvegicus; experiment: Antiobesity activity in Wistar rat high fat diet-induced NAFLD model assessed as reduction of liver triglycerides level at 150 mg/kg, po qd for 4 weeks; assay type: functional; parameters: scale not given: the % may be the effect or the level left; outline: as §6
[30] = tested on: Rattus norvegicus; experiment: Antiobesity activity in Wistar rat high fat diet-induced NAFLD model assessed as reduction of leptin level at 150 mg/kg, po qd for 4 weeks; assay type: functional; outline: as §2
[31] = tested on: Rattus norvegicus; experiment: Antiobesity activity in Wistar rat high fat diet-induced NAFLD model assessed as increase of adiponectin level at 150 mg/kg, po qd for 4 weeks; assay type: functional; outline: as §2
[32] = tested on: 3T3-L1; experiment: Down-regulation of […] expression in mouse 3T3L1 cells at 10 uM after 24 hrs by ELISA; assay type: functional; outline: as §3
[33] = tested on: 3T3-L1; experiment: Up-regulation of adiponectin expression in mouse 3T3L1 cells at 10 uM after 24 hrs by ELISA; assay type: functional; outline: as §3
[34] = tested on: HepG2; experiment: Reduction of glucose consumption in insulin-resistant human HepG2 cells at 10 uM after 24 hrs by glucose oxidase method in presence of 22.2 mM of glucose; assay type: functional, cell-based; outline: as §1

Question: With O=C1NC(=O)C(=Cc2ccc(OC3CCN(C(=O)c4ccc(Cl)cn4)CC3)cc2)C(=O)N1 as the compound, how does the Activity [1] read?
Answer: inactive

Question: And the Activity [2]?
Answer: inactive

Question: How did the Activity [1] turn out when O=C1NC(=O)C(=Cc2ccc(C(=O)NC3CCN(c4cc([N+](=O)[O-])ccn4)CC3)cc2)C(=O)N1 was run?
Answer: inactive

Question: And the Activity [2]?
Answer: inactive

Question: How did the Activity [1] turn out when O=C1NC(=O)C(=Cc2ccc(C(=O)N3CCC(Nc4cc([N+](=O)[O-])ccn4)CC3)cc2)C(=O)N1 was run?
Answer: inactive

Question: And the Activity [2]?
Answer: inactive

Question: Which results are given for O=C1NC(=O)C(=Cc2ccc(OC3CCN(c4ncccc4C(F)(F)F)CC3)c(F)c2)C(=O)N1?
Answer: Activity [1]: inactive; Activity [2]: inactive

Question: For O=C1NC(=O)C(=Cc2ccc(OC3CCN(c4ccc(C(F)(F)F)cn4)CC3)cc2)C(=O)N1, which Activity [1] is on record?
Answer: inactive

Question: And the Activity [2]?
Answer: inactive

Question: What does the source list for O=C1NC(=O)C(=Cc2ccc(OC3CCN(C(=O)c4ccc(OC(F)F)cc4)CC3)cc2)C(=O)N1?
Answer: Activity [1]: inactive; Activity [2]: inactive

Question: O=C1NC(=O)C(=Cc2ccc(CNC3CCN(c4ccc([N+](=O)[O-])cn4)CC3)cc2)C(=O)N1 was tested. Which Activity [1] did it give?
Answer: inactive

Question: What about the Activity [2] of the same compound?
Answer: inactive

Question: What does the source list for CN(C)C(=N)NC(=N)N [METFORMIN]?
Answer: Activity [3]: 0.28 mmol/L; Activity [4]: 0.15 mmol/L; Activity [5]: 1.99 mmol/L; Activity [6]: 89 U/L; Activity [7]: 39 U/L; Activity [8]: 1.6 mmol/L; Activity [9]: 12.8%; Activity [10]: 19.7%; Activity [11]: 18.1%; Activity [12]: 2.2%; Activity [13]: 5.2%; Activity [14]: 360.8 pg/mL; Activity [15]: 125.8 pg/mL; Activity [16]: Active; Activity [17]: Active; Activity [18]: Active; Activity [19]: Active; Activity [20]: 3.7%; Activity [21]: 46.7%; Activity [22]: 44.4%; Activity [23]: 29.3%; Activity [24]: 66%; Activity [25]: 10.3%; Activity [26]: Active; Activity [27]: 9.62%; Activity [28]: 50%; Activity [29]: 48.8%; Activity [30]: 13.6 ng/mL; Activity [31]: 198.3 µg/mL

Question: O=C1NC(=O)C(=Cc2ccc(OC3CCN(C(=O)c4ccccn4)CC3)cc2)C(=O)N1 was tested. Which Activity [1] did it give?
Answer: inactive

Question: What about the Activity [2] of the same compound?
Answer: inactive

Question: Which Activity [1] does the source give for N#Cc1cccnc1N1CCC(NC(=O)c2ccc(C=C3C(=O)NC(=O)NC3=O)cc2)CC1 here?
Answer: inactive

Question: And the Activity [2]?
Answer: inactive

Question: Which Activity [1] does the source give for O=C1NC(=O)C(=Cc2ccc(OC3CCN(C(=O)c4cccc5c4OC(F)(F)O5)CC3)c(F)c2)C(=O)N1 here?
Answer: inactive

Question: What about the Activity [2] of the same compound?
Answer: inactive

Question: Which results are given for O=C1NC(=O)C(=Cc2ccc(OC3CCN(C(=O)c4cccc(C(F)(F)F)c4)CC3)cc2)C(=O)N1?
Answer: Activity [32]: inactive; Activity [33]: Active; Activity [34]: Active; Activity [2]: Active

Question: Which results are given for O=C1NC(=O)C(=Cc2ccc(OC3CCN(C(=O)c4cccc(Cl)n4)CC3)cc2)C(=O)N1?
Answer: Activity [1]: inactive; Activity [2]: inactive
